Assay [1] concerns the target T1, 5-hydroxytryptamine receptor 1B (Homo sapiens, UniProt P28222). In words: Agonist activity at 5-hydroxytryptamine 1B receptor by measuring the inhibition of forskolin-stimulated cAMP formation. The assay is classed as functional. In short, it runs like this: (§1)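 Human 5-HT1B receptors expressed in CHO-K1 cells. Agonist response read as inhibition of forskolin-stimulated cAMP formation. EC50 determined, and Emax expressed as a percentage of the maximal inhibition produced by 1 µM 5-HT. Values are the mean of two or three experiments, each run in duplicate, with individual values typically within ±10-20% of the mean.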

The target of assay [2] is T1, 5-hydroxytryptamine receptor 1B. In words: Receptor binding affinity for cloned human 5-hydroxytryptamine 1B receptor in Cos-7 cells. The assay is classed as cell-based.
In assay [3] the target is T2, 5-hydroxytryptamine receptor 1A (Homo sapiens, UniProt P08908).
T2 sequence (P08908 whole entry): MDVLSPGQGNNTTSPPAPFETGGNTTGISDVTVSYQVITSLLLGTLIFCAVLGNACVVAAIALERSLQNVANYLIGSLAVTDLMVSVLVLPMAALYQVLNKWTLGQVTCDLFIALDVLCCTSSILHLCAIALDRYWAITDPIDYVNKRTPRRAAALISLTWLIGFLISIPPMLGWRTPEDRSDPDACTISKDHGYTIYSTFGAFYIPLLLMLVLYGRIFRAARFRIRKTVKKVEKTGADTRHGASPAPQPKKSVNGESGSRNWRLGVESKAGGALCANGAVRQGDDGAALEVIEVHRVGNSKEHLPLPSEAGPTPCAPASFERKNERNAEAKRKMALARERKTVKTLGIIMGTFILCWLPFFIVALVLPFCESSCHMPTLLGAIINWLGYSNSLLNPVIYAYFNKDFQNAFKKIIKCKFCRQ
As to the kind of experiment: Receptor binding affinity for cloned human 5-hydroxytryptamine 1A receptor in HeLa cells. The assay is classed as cell-based.

The target of assay [4] is T1, 5-hydroxytryptamine receptor 1B. As to the kind of experiment: Antagonism tested at 1 uM against the agonist-induced inhibitory effect of 10 nM 5-carbamoyltryptamine(5-CT). Type of assay: functional. In short, it runs like this:
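Run in the same forskolin-stimulated cAMP system, with h5-HT1B receptors expressed in CHO-K1 cells. The compound at 1 µM was tested against the inhibition of cAMP formation produced by 10 nM 5-CT. Values are the mean of two or three experiments, each in duplicate.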

Assay [5] shares this target. As to the kind of experiment: Percentage Maximal inhibition obtained with 1 uM 5-HT against 5-hydroxytryptamine 1B receptor. In short, it runs like this:
as §1

The target in assay [6] is 5-hydroxytryptamine receptor 1D (Homo sapiens, UniProt P28221). In words: Receptor binding affinity for cloned human 5-hydroxytryptamine 1D receptor in Cos-7 cells. The assay is classed as cell-based.
Assay [7] addresses T1, 5-hydroxytryptamine receptor 1B. To be noted: 1 uM.

Structures are written as SMILES. Bounds are passed on as bounds.

Sequence of 5-hydroxytryptamine receptor 1D (P28221 whole entry): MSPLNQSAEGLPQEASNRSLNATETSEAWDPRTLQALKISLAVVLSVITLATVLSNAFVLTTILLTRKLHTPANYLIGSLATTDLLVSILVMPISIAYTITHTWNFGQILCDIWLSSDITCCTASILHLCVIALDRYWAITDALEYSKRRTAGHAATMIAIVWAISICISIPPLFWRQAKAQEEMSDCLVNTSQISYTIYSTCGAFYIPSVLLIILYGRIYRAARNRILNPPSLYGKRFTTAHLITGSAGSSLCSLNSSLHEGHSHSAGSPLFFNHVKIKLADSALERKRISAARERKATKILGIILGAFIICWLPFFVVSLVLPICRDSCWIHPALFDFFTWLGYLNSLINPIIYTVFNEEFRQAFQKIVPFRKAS
T1 sequence (P28222 whole entry): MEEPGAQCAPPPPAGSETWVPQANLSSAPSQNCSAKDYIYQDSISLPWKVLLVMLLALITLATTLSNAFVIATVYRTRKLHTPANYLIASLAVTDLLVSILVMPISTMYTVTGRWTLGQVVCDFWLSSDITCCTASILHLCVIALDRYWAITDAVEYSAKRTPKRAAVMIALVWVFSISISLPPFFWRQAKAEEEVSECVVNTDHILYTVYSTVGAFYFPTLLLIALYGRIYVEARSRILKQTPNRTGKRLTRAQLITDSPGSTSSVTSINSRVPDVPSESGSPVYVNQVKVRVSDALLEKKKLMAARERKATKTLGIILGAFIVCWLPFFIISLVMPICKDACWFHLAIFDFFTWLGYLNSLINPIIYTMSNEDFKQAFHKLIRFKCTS

In general, EC50 refers to the concentration giving half of the maximal effect. High values mean a need for much substance, low ones an effect from little substance. Broadly, the Ki is a dissociation constant, usually derived from enzyme kinetics or from competition with a known ligand. High values mean weaker binding, low ones tighter binding. Broadly, the Emax is the maximal effect, on the per cent scale that the assay sets. As for `COc1cccc(N2CCN(C(=O)COc3ccc4cccc(N5CCN(C)CC5)c4c3)CC2)c1OC`, the EC50 in assay [1] amounted to 30 nM. Also, the Ki turned out to be 0.44 nM in assay [2], 13.4 nM in assay [3] and 0.62 nM in assay [6]. Also, the Antagonism in assay [4] came to 47%. In assay [5], the Emax stood at 69%.
In turn, `COc1ccc2ccc(N3CCNCC3)cc2c1` gave an EC50 in assay [1] above 1000 nM. In addition, the Ki in assay [2] is 2 nM; in assay [3] it was 2.8 nM; in assay [6] it was 0.7 nM. The compound further had an Antagonism in assay [4] of 95%. Further, in assay [5], the Emax was below 10%.
`Cc1cc(C)c(N2CCN(C(=O)COc3ccc4cccc(N5CCN(C)CC5)c4c3)CC2)c(C)c1`: in assay [1], the EC50 is 25 nM. For the same compound, the figures for the Ki in assay [2], in assay [3] and in assay [6] were 1.4 nM, 117 nM and 1.9 nM, respectively. Moreover, the Antagonism in assay [4] is 46%. The same compound showed an Emax in assay [5] of 26%.
In assay [1], `CN1CCN(c2cccc3ccc(OCC(=O)N4CCN(c5cccc6c5OCCO6)CC4)cc23)CC1` registered an EC50 of 25 nM. Also, the inhibition constant Ki in assay [2] stood at 0.43 nM; in assay [3], 14.1 nM; in assay [6], 0.45 nM. Moreover, the Antagonism in assay [4] was determined as 45%. In addition, in assay [5], the Emax was 58%.
In assay [7], `Cc1ccccc1N1CCN(C(=O)COc2ccc3cccc(N4CCN(C)CC4)c3c2)CC1` had an Antagonism of 80%. The EC50 in assay [1] was above 1000 nM. The Ki in assay [2] turned out to be 0.3 nM; in assay [6], 0.69 nM. In addition, the Emax in assay [5] is below 10%.
Compound `CN1CCN(c2cccc3ccc(OCC(=O)N4CCN(c5cccc6ccccc56)CC4)cc23)CC1` showed an EC50 in assay [1] above 1000 nM. In addition, the figures for the inhibition constant Ki in assay [2], in assay [3] and in assay [6] were 0.43 nM, 114 nM and 0.88 nM, respectively. The same compound returned an Antagonism in assay [4] of 57%. This compound also showed an Emax in assay [5] below 10%.
In turn, `c1ccc2c(N3CCNCC3)cccc2c1` came in with an EC50 in assay [1] above 1000 nM. In addition, the Ki in assay [2] came out at 10.1 nM; in assay [3] it was 9.2 nM; in assay [6] it was 6.2 nM. The compound further returned an Antagonism in assay [4] of 96%. Moreover, the Emax in assay [5] is below 10%.
The compound `CN1CCN(c2cccc3ccc(OCC(=O)N4CCN(c5ccccc5C#N)CC4)cc23)CC1` returned an EC50 in assay [1] of 28 nM. Further, the Ki is 0.38 nM in assay [2], 12.3 nM in assay [3] and 0.51 nM in assay [6]. The Antagonism in assay [4] turned out to be 56%. Besides, the maximal effect (Emax) in assay [5] was determined as 48%.
On to `Cc1ccccc1CN1CCN(C(=O)COc2ccc3cccc(N4CCN(C)CC4)c3c2)CC1`, for which the EC50 in assay [1] was above 1000 nM. For the same compound, the Ki turned out to be 0.2 nM in assay [2], 22.7 nM in assay [3] and 0.55 nM in assay [6]. The compound further came in with an Antagonism in assay [4] of 87%. The maximal effect (Emax) in assay [5] was below 10%.

Values taken from ChEMBL document CHEMBL1130252, “5-HT1B receptor antagonist properties of novel arylpiperazide derivatives of 1-naphthylpiperazine” (J Med Chem, 1997).
